An excerpt weighted towards active compounds, which were near 1.7% of everything screened.
ZTA DNA inh: ZTA (EBV) inhibition in EBNA-1 counter-screen; P03206; ZTA-DNA binding, fluorescence polarization; inhibition, % at 11 µM; 0.15% of 320,000 active; in the data active = inhibition above about 33%
PREPL inh: PREPL enzyme inhibitors, primary screen, biochemical, fluorescence polarization; recombinant PREPL, fluorescence polarization activity-based probe; Prolyl endopeptidase-like (Homo sapiens), Q4J6C6; 0.68% of 320,000 active; inhibition, % at 5.96 µM; AID 2751, 2010; in the data active = inhibition above about 43%;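 also: 0% = enzyme with DMSO and 100% = wells lacking enzyme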
Target sequence (Q4J6C6 whole entry, looked up): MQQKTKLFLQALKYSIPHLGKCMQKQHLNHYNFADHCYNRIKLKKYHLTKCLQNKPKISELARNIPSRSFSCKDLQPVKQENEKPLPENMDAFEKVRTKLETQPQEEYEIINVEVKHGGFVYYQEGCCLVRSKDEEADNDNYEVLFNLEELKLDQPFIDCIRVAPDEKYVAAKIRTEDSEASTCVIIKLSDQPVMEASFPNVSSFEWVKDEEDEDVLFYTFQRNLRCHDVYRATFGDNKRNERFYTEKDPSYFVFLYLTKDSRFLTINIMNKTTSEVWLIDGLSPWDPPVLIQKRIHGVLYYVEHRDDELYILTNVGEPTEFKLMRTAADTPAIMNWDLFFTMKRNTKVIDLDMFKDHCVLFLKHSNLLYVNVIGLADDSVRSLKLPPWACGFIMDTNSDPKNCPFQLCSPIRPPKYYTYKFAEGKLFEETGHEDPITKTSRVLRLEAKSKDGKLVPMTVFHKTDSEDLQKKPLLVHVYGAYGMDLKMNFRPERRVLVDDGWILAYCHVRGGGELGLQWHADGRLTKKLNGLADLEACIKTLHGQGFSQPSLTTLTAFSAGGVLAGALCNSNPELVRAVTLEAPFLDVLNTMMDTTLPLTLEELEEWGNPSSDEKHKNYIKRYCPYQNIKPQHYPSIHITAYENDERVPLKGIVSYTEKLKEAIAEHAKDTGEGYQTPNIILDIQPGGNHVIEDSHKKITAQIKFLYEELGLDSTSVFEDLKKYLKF
Apaf-1 inh: inhibitors of human Apaf-1 apoptosome, primary screen, biochemical, DEVD-Rh110 fluorescence, uHTS. Apoptotic protease-activating factor 1 (Homo sapiens), O14727. reconstituted apoptosome caspase-3 activity. inhibition, % at 20 µM. 0.71% of 330,000 active. AID 489030, 2010; active = inhibition of at least 40% at 20 µM;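 also: plate controls were DMSO wells for no effect and DEVD-CHO caspase inhibitor wells for full effect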
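Assay system – apoptosome proteins · Medium – Hepes buffer, pH 7.5 · Also added – cytochrome c with DEVD-Rh110 · Timing – 30 min compound preincubation, 50 min activation, room temperature · Detection – Rh110 fluorescence, excitation 480 nm, emission 540 nm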
UBC13 inh: UBC13 polyubiquitin chain formation inhibitors, primary screen, biochemical, TR-FRET, uHTS; inhibition, % at 20 µM; Ubiquitin-conjugating enzyme E2 N (Homo sapiens), P61088; 0.47% of 330,000 active; in the data active = inhibition above about 45%, passing the limit was not always enough
EBNA-1 inh: EBNA-1 DNA-binding inhibitors, primary screen, biochemical, fluorescence polarization; inhibition, % at 14.8 µM; 0.34% of 300,000 active; AID 1950, 2009; in the data active = inhibition above about 28%
Apaf-1 inh conf: Apaf-1 inhibitors, single-dose retest, confirmation, biochemical, fluorescence, DEVD-Rh110, 20 µM. reconstituted apoptosome, caspase-3 DEVD-Rh110 fluorescence. 25% of 1,800 active. inhibition, % at 20 µM. shares compounds with Apaf-1 inh. AID 504614, 2011;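 active = mean inhibition of at least 40% at 20 µM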;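 also: plate controls were DMSO wells for no effect and DEVD-CHO caspase inhibitor control wells for full effect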
Rh110 interf inh: Rh110 fluorescence interference by putative Apaf-1 inhibitors, confirmation, artefact control for Apaf-1 inhibitor project, biochemical, 20 µM | activation (fluorescence interference), % at 20 µM | AID 504615, 2011 | 1,800 tested, under 10 active | quenched caspase reaction | shares compounds with Apaf-1 inh;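 active = signal rise of 40% or more at 20 µM, treated as a fluorescence artifact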
Fluor interf inh: fluorescence interference of Apaf-1 inhibitor hits, dose response, artefact control for Apaf-1 inhibitor project | 460 tested, under 10 active | fluorescence interference counterscreen, Apaf-1 assay format | IC50, µM | shares compounds with Apaf-1 inh; call rule not given here
Active calls of the source: *; nt = no result given.

SMILES | ZTA DNA inh | PREPL inh | Apaf-1 inh | UBC13 inh | EBNA-1 inh | Apaf-1 inh conf | Rh110 interf inh | others
NC1(C#Cc2ccc3oc(=O)c(-n4cc(-c5ccsc5)nn4)cc3c2)CCCCC1 | -6 | 9 | 48* | 28 | nt | 14 | 7
Oc1c(Br)cc(Br)cc1C=Nc1ccc2[nH]ncc2c1 | -4 | 3 | 84* | -3 | 6 | 34 | 7
CCn1c(CNC(=O)COc2ccc(C(C)C)cc2)nnc1SCC(=O)Nc1ccc(F)cc1 | -4 | -7 | 7 | 6 | 6 | nt | nt
Nc1ccc2nn(-c3ccc(F)cc3)nc2c1 | -1 | 9 | 88* | -2 | -3 | 24 | -4
C#CCOCCOCCOCCNc1nc(N2CCN(C(=O)[C@H]([C@@H](C)CC)n3cc(CCCN=C(N)N)nn3)CC2)nc(N2CCN(C(=O)[C@H](C)n3cc(CCCN=C(N)N)nn3)CC2)n1 | -2 | 29 | 8 | 9 | -9 | nt | nt
CC(=O)c1ccc(N2CCN(S(=O)(=O)c3ccc4c5c3CC(=O)N5CC(C)S4)CC2)cc1 (stereo not given) | -14 | 15 | 56* | -15 | -15 | 42* | 6 | Fluor interf inh=>100
COc1cccc(-n2c(SCC(=O)NCC3CCCO3)nc3c([nH]c4ccccc43)c2=O)c1 (stereo not given) | -8 | 5 | 3 | -13 | -2 | nt | nt
COc1ccc2c(c1)Cc1sc(NC(C)=O)nc1-2 | -2 | 18 | 73* | -16 | -2 | 16 | -4
CCOc1ccc(Cl)cc1C(c1c(C)[nH][nH]c1=O)c1c(C)[nH][nH]c1=O | nt | nt | -2 | -7 | nt | nt | nt
COCCCN(C(=O)c1cccnc1SC)c1c(N)n(Cc2ccccc2)c(=O)[nH]c1=O | -10 | 7 | -2 | 4 | -14 | nt | nt
CCCCn1c(NC(=O)c2ccccc2Cl)c(C#N)c2nc3ccccc3nc21 | 16 | 38 | 93* | -23 | 9 | 59* | -1 | Fluor interf inh=>100
CC(=O)c1ccc(OCCOc2ccc([N+](=O)[O-])cc2)cc1 | 13 | 5 | 0 | -2 | 1 | nt | nt
Cc1cc2c(cc1S(=O)(=O)N1CCCCC1)OCC(=O)N2 | -2 | -5 | 2 | -2 | 5 | nt | nt
Cc1ccc2c(c1)cc(CN(Cc1ccc3c(c1)OCO3)S(=O)(=O)c1ccccc1)c1nnnn12 | 6 | 5 | 19 | 3 | -7 | nt | nt
Cc1cc[n+](CC(=O)Nc2ccccc2)cc1 | -8 | 12 | 9 | -3 | -7 | nt | nt
COC(=O)c1ccc(C(=O)Nc2ccc(N)cc2N)cc1 | 14 | 17 | 48* | -16 | 3 | 13 | 1
Cn1cccc1/C=C(/C#N)C(N)=S | 14 | -6 | -2 | 10 | -4 | nt | nt
Cn1c(=O)cc(SCC(=O)N2CCN(Cc3ccc4c(c3)OCO4)CC2)c2ccccc21 | 17 | -4 | 18 | 38 | 2 | nt | nt
CC(=O)NC(c1cc(Cl)c2cccnc2c1O)C1CC1 (stereo not given) | -8 | 11 | 0 | -12 | nt | nt | nt
CCOC(=O)N1CCC(NC(=O)CN2C(=O)CSc3ncccc32)CC1 | -23 | 14 | 63* | 4 | 13 | 8 | 1
CC1=NN(c2ccccc2)C(=O)/C1=C/c1cccc(C)c1 | -17 | 3 | 96* | -57 | 2 | 23 | -1
CCc1ccc(-c2cc3c(=O)n(CC(=O)NCCN4CCCCC4C)nc(C)n3n2)cc1 (stereo not given) | -10 | -21 | 18 | 9 | -10 | nt | nt
Cc1[nH][nH]c(=O)c1C(c1ccc(-c2ccc(Cl)c(Cl)c2)o1)c1c(C)[nH][nH]c1=O | 11 | 13 | 79* | -24 | 9 | 30 | 0
OC(CNC1CCCc2ccccc21)COc1ccc2ccccc2c1 (stereo not given) | 4 | -6 | 47* | 24 | -8 | 15 | 14
CC(=O)c1ccc(OCC(O)CN2CCN(CC(O)COc3ccc(C(C)=O)cc3)CC2)cc1 (stereo not given) | -1 | -12 | -7 | 5 | -12 | nt | nt
Cc1cc(C)c2c(n1)nn1c(N3CCN(c4ccccc4C)CC3)cc(C)nc21 | 5 | 22 | 14 | 10 | 4 | nt | nt
CCOc1ccc(C(=O)N2CCCN(C(=O)c3ccc(OCC)cc3)CC2)cc1 | -12 | 8 | 2 | 6 | -18 | nt | nt
CC(=O)N(C1=C(Cl)C(=O)c2ccccc2C1=O)C1CCCCC1 | -2 | 8 | 85* | -58 | -6 | 90* | 5 | Fluor interf inh=>100
